Assay results as given in ChEMBL document CHEMBL3745677, “Discovery of 6-(4-{[5-Cyclopropyl-3-(2,6-dichlorophenyl)isoxazol-4-yl]methoxy}piperidin-1-yl)-1-methyl-1H-indole-3-carboxylic Acid: A Novel FXR Agonist for the Treatment of Dyslipidemia” (J Med Chem, 2015).

What was measured:
[1] = tested on: Rattus norvegicus; experiment: Antidyslipidemic activity in ZDF rat assessed as LDL/IgHDL level at 30 mg/kg for 9 days by FPLC analysis (reference value: 17.8 mg/dL); type: functional, Zucker
[2] = Volume of distribution at steady state in Sprague-Dawley rat at 1 mg/kg, iv by LC-MS/MS analysis; type: ADME, organism-based; settings: in vivo, read-out: Vdss
How it was run: (§1)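 Intravenous dose given in 5% Solutol / 5% EtOH in saline (1 mg/kg rat and dog, 0.91 mpk monkey). Plasma samples collected and analyzed by LC-MS/MS; parameters reported as mean ± SD, N=2-3.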

[3] = tested on: Mus musculus; experiment: Antidyslipidemic activity in western-diet fed mouse expressing LDL-receptor (-/-) assessed as decrease in triglyceride level at 1 mg/kg qd for a week administered via gavage by FPLC analysis; type: functional; settings: po
[4] = tested on: Mus musculus; experiment: Antidyslipidemic activity in western-diet fed mouse expressing LDL-receptor (-/-) assessed as decrease in triglyceride level at 3 mg/kg qd for a week administered via gavage […]; type: functional; settings: po
How it was run: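 Male LDLR null mice, six per group, were gavaged once daily for one week with compound (in situ sodium salt) or vehicle (5% Solutol, 5% EtOH, 1% wt/v CMC) at 5 mL/kg. On day 7 they were bled by cardiac puncture under CO2 anaesthesia. Serum cholesterol and triglycerides were measured enzymatically on a clinical chemistry analyser (mean ± SD, n=6). ED50 was obtained by nonlinear regression.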

[5] = tested on: Mus musculus; experiment: Antidyslipidemic activity in western-diet fed mouse expressing LDL-receptor (-/-) assessed as decrease in very-low density lipoprotein level at 30 mg/kg qd for a week administered via gavage by FPLC analysis; type: functional; settings: po
How it was run: (§2)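 LDLR null male mice, six per group, were dosed by gavage once daily for one week (vehicle 5% Solutol, 5% EtOH, 1% wt/v CMC; 5 mL/kg). Serum was collected by cardiac puncture on day 7 under CO2 anaesthesia. Pooled serum from each treatment group was fractionated by FPLC to quantify VLDL and LDL.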

[6] = tested on: Mus musculus; experiment: Antidyslipidemic activity in western-diet fed mouse expressing LDL-receptor (-/-) assessed as decrease in low density lipoprotein level at 30 mg/kg qd for a week administered via gavage by FPLC analysis; type: functional; settings: po; how it was run: as §2
[7] = Terminal half life in beagle dog at 1 mg/kg, iv by LC-MS/MS analysis; type: ADME, organism-based, Canis lupus familiaris; settings: in vivo, read-out: beta t1/2 (converted); how it was run: as §1
[8] = Tmax in beagle dog at 3 mg/kg, po by LC-MS/MS analysis; type: ADME, organism-based, Canis lupus familiaris; settings: in vivo
How it was run: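 Oral/nasogastric dosing at 3 mpk in 1.0% CMC/0.25% PS80/0.05% antifoam in purified water. Plasma samples collected and analyzed by LC-MS/MS; parameters reported as mean ± SD, N=2-3.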

[9] = Initial plasma concentration in cynomolgus monkey at 0.91 mg/kg, iv by LC-MS/MS analysis; type: ADME, organism-based, Macaca fascicularis; how it was run: as §1
[10] = Fraction unbound in human plasma; type: ADME, cell-free
[11] = Half life in human at 75 to 600 mg; type: ADME, organism-based; settings: in vivo
How it was run: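 Healthy subjects (two cohorts of 9) received single oral doses in a double-blind, placebo-controlled, 2-cohort, 3-period dose-escalation study at one site. Doses covered 5 to 600 mg. Half-life was taken as the mean over the 75–600 mg range.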

[12] = target: T1, Glucocorticoid receptor (Homo sapiens, UniProt P04150); experiment: Agonist activity at glucocorticoid receptor (unknown origin) expressed in HEK293 cells assessed as transcriptional activation; type: cell-based
T1 sequence (P04150 whole entry): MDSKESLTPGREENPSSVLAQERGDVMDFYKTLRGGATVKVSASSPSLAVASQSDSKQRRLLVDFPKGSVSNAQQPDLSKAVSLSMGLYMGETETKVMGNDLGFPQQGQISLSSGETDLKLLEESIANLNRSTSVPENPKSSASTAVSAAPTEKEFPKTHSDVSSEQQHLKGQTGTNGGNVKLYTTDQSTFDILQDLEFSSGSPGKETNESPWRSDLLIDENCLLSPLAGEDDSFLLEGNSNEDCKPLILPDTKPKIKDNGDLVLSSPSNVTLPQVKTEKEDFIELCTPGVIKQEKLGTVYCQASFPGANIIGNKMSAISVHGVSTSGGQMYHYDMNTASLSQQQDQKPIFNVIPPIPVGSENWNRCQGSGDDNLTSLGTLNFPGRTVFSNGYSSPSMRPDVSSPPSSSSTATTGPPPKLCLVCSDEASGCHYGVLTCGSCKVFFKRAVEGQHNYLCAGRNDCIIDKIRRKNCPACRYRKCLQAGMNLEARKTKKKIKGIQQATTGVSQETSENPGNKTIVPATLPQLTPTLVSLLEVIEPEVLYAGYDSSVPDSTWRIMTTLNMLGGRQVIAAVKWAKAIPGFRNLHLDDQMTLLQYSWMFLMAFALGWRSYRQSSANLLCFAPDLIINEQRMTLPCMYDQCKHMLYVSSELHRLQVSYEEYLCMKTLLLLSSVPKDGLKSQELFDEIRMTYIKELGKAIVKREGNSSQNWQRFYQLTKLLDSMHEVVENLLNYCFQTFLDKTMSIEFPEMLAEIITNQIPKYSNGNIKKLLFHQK

[13] = target: T2, Androgen receptor (Homo sapiens, UniProt P10275); experiment: Agonist activity at androgen receptor (unknown origin) expressed in HEK293 cells assessed as transcriptional activation; type: cell-based
T2 sequence (P10275 whole entry): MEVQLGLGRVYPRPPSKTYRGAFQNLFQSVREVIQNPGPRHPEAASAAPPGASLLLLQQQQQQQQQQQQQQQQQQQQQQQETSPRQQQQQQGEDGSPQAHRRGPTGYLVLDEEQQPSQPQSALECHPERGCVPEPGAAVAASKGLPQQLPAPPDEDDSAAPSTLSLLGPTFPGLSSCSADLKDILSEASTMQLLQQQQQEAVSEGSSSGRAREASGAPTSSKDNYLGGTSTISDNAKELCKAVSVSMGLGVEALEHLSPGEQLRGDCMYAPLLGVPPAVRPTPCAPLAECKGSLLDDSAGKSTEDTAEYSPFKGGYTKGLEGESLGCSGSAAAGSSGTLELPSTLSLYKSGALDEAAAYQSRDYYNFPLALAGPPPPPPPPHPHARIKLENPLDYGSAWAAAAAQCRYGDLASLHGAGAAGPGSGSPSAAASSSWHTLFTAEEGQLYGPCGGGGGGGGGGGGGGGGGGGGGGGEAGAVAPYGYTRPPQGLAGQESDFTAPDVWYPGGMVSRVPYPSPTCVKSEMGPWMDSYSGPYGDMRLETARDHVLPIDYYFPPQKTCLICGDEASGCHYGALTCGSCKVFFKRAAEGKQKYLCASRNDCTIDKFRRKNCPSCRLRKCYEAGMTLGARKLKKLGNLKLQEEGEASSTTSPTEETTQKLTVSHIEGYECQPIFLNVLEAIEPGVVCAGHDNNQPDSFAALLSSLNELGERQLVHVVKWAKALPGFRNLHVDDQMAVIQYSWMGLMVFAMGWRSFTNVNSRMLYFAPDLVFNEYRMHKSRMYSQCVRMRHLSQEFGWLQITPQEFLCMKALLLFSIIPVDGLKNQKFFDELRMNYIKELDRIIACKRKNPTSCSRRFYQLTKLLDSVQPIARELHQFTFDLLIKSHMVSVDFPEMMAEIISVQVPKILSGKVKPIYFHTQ

Vd [2]: 1.24 L/kg
half-life [7]: 10 h
Tmax [8]: 0.75 h
C0 [9]: 4220 ng/mL
fraction unbound [10]: 0.032
half-life [11]: 16.9 h
EC50 [12]: > 10 µM
EC50 [13]: > 10 µM
Compound: Cn1cc(C(=O)O)c2ccc(N3CCC(OCc4c(-c5c(Cl)cccc5Cl)noc4C4CC4)CC3)cc21 [TERN-101]
Activity [1]: 18.6 mg/dL
inhibition in vivo at 1 mg/kg [3]: 25%
inhibition in vivo at 3 mg/kg [4]: 46%
inhibition in vivo at 30 mg/kg [5]: 98%
inhibition in vivo at 30 mg/kg [6]: 62%
